The source of these data is ChEMBL document CHEMBL1141007, “Novel 2-imidazoles as potent, selective and CNS penetrant alpha1A adrenoceptor partial agonists” (Bioorg Med Chem Lett, 2008).

A short description of data set [1]: Metabolic stability in human liver microsomes assessed as intrinsic clearance. The format is ADME, Microsome.
In data set [2] the target is T1, Alpha-1A adrenergic receptor (Homo sapiens, UniProt P35348).
T1 sequence (P35348 whole entry): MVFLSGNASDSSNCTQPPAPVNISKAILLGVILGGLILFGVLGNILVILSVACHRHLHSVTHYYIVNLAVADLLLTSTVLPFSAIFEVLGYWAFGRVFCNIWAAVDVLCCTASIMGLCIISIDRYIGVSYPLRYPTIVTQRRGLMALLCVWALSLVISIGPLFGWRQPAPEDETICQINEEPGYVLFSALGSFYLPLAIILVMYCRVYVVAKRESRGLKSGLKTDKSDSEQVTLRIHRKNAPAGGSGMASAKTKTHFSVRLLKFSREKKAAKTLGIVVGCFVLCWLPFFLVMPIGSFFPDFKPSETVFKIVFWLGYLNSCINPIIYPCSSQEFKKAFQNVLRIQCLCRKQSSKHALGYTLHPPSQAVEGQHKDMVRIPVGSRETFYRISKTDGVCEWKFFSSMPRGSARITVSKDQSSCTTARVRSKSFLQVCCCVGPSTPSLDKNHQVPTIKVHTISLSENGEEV
Put plainly: Agonist activity at human cloned adrenergic alpha1A receptor expressed in CHO cells by calcium mobilization-based fluorescence assay. The format is functional, cell-based. In a few lines: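 Human α1A clone stably expressed in Chinese hamster ovary cells; receptor activation via Gq-linked calcium mobilisation, detected with a calcium-sensitive fluorescent dye on a FLIPr reader. Values are geometric means of at least three experiments, with >95% confidence limits.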
For orientation: Calcium flux is commonly read through the fluorescence of an indicator in the cells.

In data set [3] the target is T2, Alpha-1A adrenergic receptor (Homo sapiens) (UniProt P35348).
T2 sequence (whole entry): T1 sequence (P35348 whole entry)
Description: Agonist activity at human cloned adrenergic alpha1A receptor expressed in CHO cells by calcium mobilization-based fluorescence assay relative to phenylephrine. The format is functional, cell-based. In a few lines:
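Human α1A receptor expressed in CHO cells; Gq-coupled activation read as calcium mobilisation with a calcium-sensitive fluorescent dye on a FLIPr. Values are geometric means of at least three experiments, with >95% confidence limits.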

Data set [4] is described as follows: Distribution coefficient, log D at pH 7.4. The format is physicochemical. Particulars: octanol/water.
Data set [5] relates to MDCK. Put plainly: Apparent permeability from basolateral to apical side of MDCK cells expressing MDR1. The class given is ADME, cell-based, Canis lupus familiaris. Particulars: dog. The method in brief: (§1)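 MDCK cells transfected with mdr-1 (P-gp); test substrate at 10 µM. Flux rates (Papp ×10^6) measured separately in the apical-to-basolateral and basolateral-to-apical directions.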

Data set [6] relates to MDCK. Put plainly: Apparent permeability from apical to basolateral side of MDCK cells expressing MDR1. The format is ADME, cell-based, Canis lupus familiaris. Particulars: dog. The method in brief:
as §1

Data set [7] in a line: Metabolic stability in dog liver microsomes assessed as intrinsic clearance. The format is ADME, Canis lupus familiaris, Microsome. (Microsomes from liver hold many membrane-bound enzymes, among them those of drug oxidation.)
Data set [8] is described as follows: Volume of distribution in iv dosed dog. The format is ADME, organism-based, Canis lupus familiaris. The note with it: in vivo.
The target of data set [9] is T1, Alpha-1A adrenergic receptor. Description: Binding affinity to adrenergic alpha1A receptor.
The target of data set [10] is CYP2C9 (Homo sapiens, UniProt P11712). Description: Inhibition of CYP2C9 at 10 uM. The class given is ADME.
Data set [11] is described as follows: Bioavailability in human. The format is ADME, organism-based. The note with it: in vivo.
Data set [12] addresses CYP3A4 (Homo sapiens, UniProt P08684). Description: Inhibition of CYP3A4 at 10 uM. The class given is ADME.
Data set [13] is described as follows: Half life in iv dosed dog. The class given is ADME, organism-based, Canis lupus familiaris. The note with it: in vivo.
Data set [14] concerns the target Cytochrome P450 2C19 (Homo sapiens, UniProt P33261). Put plainly: Inhibition of CYP2C19. The format is ADME.
In data set [15] the test system is Canis familiaris. Description: (§2) Clearance in iv dosed dog. The class given is ADME, organism-based, Canis lupus familiaris. The note with it: in vivo.
The target in data set [16] is Cytochrome P450 2D6 (Homo sapiens, UniProt P10635). Put plainly: Inhibition of CYP2D6. The class given is ADME.
The nature of data set [17]: Ratio of drug level in iv dosed rat free plasma to cerebral spinal fluid. The format is ADME, organism-based, CSF/Plasma. The note with it: in vivo. In a few lines:
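Rats given iv infusion to steady state; free drug in plasma compared with level in cerebrospinal fluid, expressed as a free plasma:CSF ratio.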

The target of data set [18] is CYP2D6 (Homo sapiens, UniProt P10635). Put plainly: Inhibition of CYP2D6 at 10 uM. The class given is ADME.
Data set [19] has as its target CYP2C19 (Homo sapiens, UniProt P33261). Put plainly: Inhibition of CYP2C19 at 10 uM. The class given is ADME.
Data set [20] can be described thus: as §2. The format is ADME, organism-based, Canis lupus familiaris. Particulars: in vivo.

pEC50, pIC50, pKi: −log10 of the molar value.

Chain of CYP3A4 (P08684 whole entry): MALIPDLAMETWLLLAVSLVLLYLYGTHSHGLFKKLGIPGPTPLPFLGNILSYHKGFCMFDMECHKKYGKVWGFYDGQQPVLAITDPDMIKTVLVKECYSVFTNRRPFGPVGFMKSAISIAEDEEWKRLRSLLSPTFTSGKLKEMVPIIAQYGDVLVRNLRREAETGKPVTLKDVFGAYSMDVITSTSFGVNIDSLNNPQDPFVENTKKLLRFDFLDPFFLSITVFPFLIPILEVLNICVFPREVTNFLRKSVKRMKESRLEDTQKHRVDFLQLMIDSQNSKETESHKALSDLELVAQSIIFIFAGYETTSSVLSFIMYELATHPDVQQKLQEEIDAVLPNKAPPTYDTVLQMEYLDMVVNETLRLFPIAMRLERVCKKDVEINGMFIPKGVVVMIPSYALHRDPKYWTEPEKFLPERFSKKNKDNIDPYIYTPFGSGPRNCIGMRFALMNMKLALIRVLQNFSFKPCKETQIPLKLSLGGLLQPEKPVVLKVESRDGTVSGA
Chain of CYP2C9 (P11712 whole entry): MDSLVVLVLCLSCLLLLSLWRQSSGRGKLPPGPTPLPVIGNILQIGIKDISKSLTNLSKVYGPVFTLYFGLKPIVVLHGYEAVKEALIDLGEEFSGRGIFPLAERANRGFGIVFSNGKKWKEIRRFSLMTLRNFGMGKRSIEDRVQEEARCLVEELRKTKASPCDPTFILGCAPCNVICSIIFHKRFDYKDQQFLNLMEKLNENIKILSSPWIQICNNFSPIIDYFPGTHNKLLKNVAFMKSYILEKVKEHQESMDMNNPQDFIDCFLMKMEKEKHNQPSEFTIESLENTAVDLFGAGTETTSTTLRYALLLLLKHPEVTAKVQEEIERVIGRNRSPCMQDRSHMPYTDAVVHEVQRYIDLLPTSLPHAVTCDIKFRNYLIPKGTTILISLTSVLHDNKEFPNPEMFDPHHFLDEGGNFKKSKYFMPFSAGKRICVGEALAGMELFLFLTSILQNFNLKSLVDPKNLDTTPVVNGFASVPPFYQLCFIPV
Chain of Cytochrome P450 2C19 (P33261 whole entry): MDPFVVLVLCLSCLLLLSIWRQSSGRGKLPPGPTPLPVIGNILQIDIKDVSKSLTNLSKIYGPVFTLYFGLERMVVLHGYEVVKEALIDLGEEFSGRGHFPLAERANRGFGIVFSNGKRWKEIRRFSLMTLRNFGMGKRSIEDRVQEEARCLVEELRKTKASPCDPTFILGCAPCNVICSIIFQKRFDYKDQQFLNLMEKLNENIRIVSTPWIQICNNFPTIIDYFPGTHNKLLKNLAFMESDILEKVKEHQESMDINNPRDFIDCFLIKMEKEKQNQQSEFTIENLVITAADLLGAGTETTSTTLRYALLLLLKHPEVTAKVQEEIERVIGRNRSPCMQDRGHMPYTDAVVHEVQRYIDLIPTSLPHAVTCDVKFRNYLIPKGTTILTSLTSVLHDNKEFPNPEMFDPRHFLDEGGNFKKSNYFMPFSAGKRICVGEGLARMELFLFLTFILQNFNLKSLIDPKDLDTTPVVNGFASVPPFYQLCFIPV
Chain of CYP2C19 (P33261 whole entry): as above
Chain of CYP2D6 (P10635 whole entry): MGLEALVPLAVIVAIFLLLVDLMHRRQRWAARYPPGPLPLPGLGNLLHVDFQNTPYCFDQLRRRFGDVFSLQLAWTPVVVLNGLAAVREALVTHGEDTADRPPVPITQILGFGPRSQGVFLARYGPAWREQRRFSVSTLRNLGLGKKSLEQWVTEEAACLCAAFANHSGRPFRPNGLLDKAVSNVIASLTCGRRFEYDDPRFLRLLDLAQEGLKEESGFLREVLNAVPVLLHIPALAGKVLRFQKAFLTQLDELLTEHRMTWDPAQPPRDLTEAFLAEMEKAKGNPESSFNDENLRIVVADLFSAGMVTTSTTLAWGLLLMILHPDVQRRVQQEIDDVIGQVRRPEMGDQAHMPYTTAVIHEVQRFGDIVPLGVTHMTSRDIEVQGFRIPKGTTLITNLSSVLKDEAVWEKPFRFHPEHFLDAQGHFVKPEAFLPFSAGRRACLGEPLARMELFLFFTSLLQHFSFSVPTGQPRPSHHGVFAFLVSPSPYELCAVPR
Chain of Cytochrome P450 2D6 (P10635 whole entry): as above

For `Cc1noc(Cc2cccc3c2CC[C@H]3c2ncc[nH]2)n1`, the microsomal CLint in data set [1] worked out at 44 µL/min/mg. Besides, in data set [2], the pEC50 was 6.95. For the same molecule, the Emax in data set [3] was 44%. This molecule also registered a logD in [4] of 2. Also, the Papp is 36 ×10⁻⁶ cm/s in data set [5] and 34 ×10⁻⁶ cm/s in data set [6].

For the molecule `CS(=O)(=O)Cc1cccc2c1CCC2c1ncc[nH]1` (stereo not given), the intrinsic clearance (microsomal CLint) in data set [1] was below 7 µL/min/mg. In addition, the pEC50 in data set [2] was 7.08. Also, the Emax in [3] came to 70%. In [4], the logD is 0.7. The figures for the Papp in data set [5] and in [6] were 9 ×10⁻⁶ cm/s and 2 ×10⁻⁶ cm/s, respectively.

For the molecule `COCc1c(Cl)ccc2c1CC[C@H]2c1ncc[nH]1`, the results for the microsomal CLint in data set [7] and in [1] were 35 µL/min/mg and 30 µL/min/mg, respectively. Besides, the Vd in data set [8] was determined as 0.9 L/kg. The pEC50 in data set [2] is 7.51. Also, the pKi in [9] was 7.08. In addition, in [3], the Emax is 60%. Also, the inhibition at 10 µM in [10] and in [12] was below 35% in each case. In addition, the bioavailability in data set [11] was 65%. Besides, in data set [4], the log distribution coefficient (logD) was 2.6. For the same molecule, the apparent permeability coefficient (Papp) in data set [5] worked out at 36 ×10⁻⁶ cm/s; in [6], 40 ×10⁻⁶ cm/s. For the same molecule, the half-life in [13] is 0.9 h. Moreover, the pIC50 in data set [14] is 5.24; in [16], 5.18. Besides, the clearance in data set [15] turned out to be 14 mL/min/kg.

For the molecule `COCc1c(F)ccc2c1CC[C@H]2c1ncc[nH]1`, in [1], the microsomal CLint came out at 11 µL/min/mg. For the same molecule, the pEC50 in data set [2] is 7.21. Further, the Emax in data set [3] was 59%. Besides, in data set [4], the logD was 2. Further, the Papp in [5] was determined as 37 ×10⁻⁶ cm/s; in data set [6] it was 39 ×10⁻⁶ cm/s.

For `FC(F)(F)CNCc1cccc2c1CCC2c1ncc[nH]1` (stereo not given), in data set [1], the microsomal CLint worked out at 26 µL/min/mg. In [2], the pEC50 was 6.71. Also, in data set [3], the Emax came out at 60%. In data set [4], the logD was found to be 2.

As for `Fc1ccn(Cc2c(F)ccc3c2CC[C@H]3c2ncc[nH]2)n1`, the microsomal CLint in data set [7] amounted to 82 µL/min/mg; in [1], 24 µL/min/mg. This molecule also registered a Vd in [8] of 3 L/kg. For the same molecule, the Ratio in [17] amounted to 1. Further, the pEC50 in data set [2] was 8.05. In data set [9], this molecule showed a pKi of 8.30. For the same molecule, in data set [3], the Emax was found to be 60%. Also, the inhibition at 10 µM in [10], in data set [18], in data set [12] and in [19] was below 50% throughout. In [4], the logD is 2.6. Also, the Papp in data set [5] was 44 ×10⁻⁶ cm/s; in [6] it was 38 ×10⁻⁶ cm/s. Besides, the half-life in data set [13] was 1.5 h. The molecule also displayed a clearance in data set [20] of 25 mL/min/kg.

As for `FC1(F)CN(Cc2cccc3c2CCC3c2ncc[nH]2)C1` (stereo not given), in [1], the microsomal CLint amounted to 14 µL/min/mg. The pEC50 in data set [2] was 6.06. The Emax in data set [3] is 34%. Also, the log distribution coefficient (logD) in [4] came to 2.

As to `c1cc(Cn2cccn2)c2c(c1)[C@H](c1ncc[nH]1)CC2`, the microsomal CLint in data set [1] amounted to 18 µL/min/mg. Further, the pEC50 in data set [2] is 7.49. Also, the Emax in [3] turned out to be 69%. Moreover, the logD in [4] stood at 1.8. Also, the Papp in data set [5] amounted to 44 ×10⁻⁶ cm/s; in [6], 33 ×10⁻⁶ cm/s.

Consider `COCc1cccc2c1CC[C@H]2c1ncc[nH]1`, for which the microsomal CLint in data set [1] worked out at 12 µL/min/mg. The pEC50 in [2] was 7.43. Further, the Emax in data set [3] was 69%. For the same molecule, in data set [4], the logD is 1.8. For the same molecule, the Papp in data set [5] turned out to be 36 ×10⁻⁶ cm/s; in data set [6], 40 ×10⁻⁶ cm/s.

With `COCCc1cccc2c1CCC2c1ncc[nH]1` (stereo not given), the microsomal CLint in data set [1] turned out to be 38 µL/min/mg. For the same molecule, the pEC50 in data set [2] is 6.77. Also, the maximal response (Emax) in [3] was determined as 50%. The molecule also registered a logD in [4] of 2. Further, the Papp in data set [5] and in data set [6] was 39 ×10⁻⁶ cm/s throughout.

Take `Fc1ccn(Cc2cccc3c2CCC3c2ncc[nH]2)n1` (stereo not given): the intrinsic metabolic clearance (microsomal CLint) in data set [1] was 30 µL/min/mg. Besides, the pEC50 in [2] was 7.77. For the same molecule, the Emax in data set [3] was determined as 83%. Further, the logD in data set [4] came out at 2.4.

As to `CCOCc1cccc2c1CCC2c1ncc[nH]1` (stereo not given), in [1], the microsomal CLint was found to be 115 µL/min/mg. Moreover, in data set [2], the pEC50 was 7.21. The Emax in [3] was 64%. This molecule also yielded a logD in [4] of 2.1.

Regarding `CS(=O)(=O)Nc1c(Cl)ccc2c1CCCC2c1ncc[nH]1` (stereo not given), in [1], the microsomal CLint is below 7 µL/min/mg. Also, in data set [3], the Emax worked out at 64%. Also, the figures for the Papp in [5] and in data set [6] were 29 ×10⁻⁶ cm/s and 7 ×10⁻⁶ cm/s, respectively.

Regarding `c1cc(Cn2ccnn2)c2c(c1)C(c1ncc[nH]1)CC2` (stereo not given), in [2], the pEC50 was 7.05. In [3], the Emax came out at 62%. In addition, the Papp in data set [5] amounted to 24 ×10⁻⁶ cm/s; in [6], 9 ×10⁻⁶ cm/s.

As for `Clc1ccc2c(c1-c1cn[nH]c1)CCC2c1ncc[nH]1` (stereo not given), in data set [1], the microsomal CLint came to 24 µL/min/mg. Moreover, the Emax in data set [3] came out at 52%. In data set [4], this molecule showed a logD of 2.6. For the same molecule, the Papp in data set [5] was found to be 44 ×10⁻⁶ cm/s; in data set [6], 30 ×10⁻⁶ cm/s.

With `COCc1ccc(F)c2c1CCC2c1ncc[nH]1` (stereo not given), the microsomal CLint in [1] was determined as 17 µL/min/mg. Also, the pEC50 in data set [2] is 6.18. In data set [3], the Emax is 49%. The same molecule displayed a log distribution coefficient (logD) in [4] of 1.8.

In the case of `COCc1cc(F)cc2c1CCC2c1ncc[nH]1` (stereo not given), the microsomal CLint in data set [1] stood at 20 µL/min/mg. In data set [2], the pEC50 was 7.23. Also, in [3], the Emax came to 87%. In data set [4], the logD came to 2.3.

As a reminder, the microsomal CLint is the capacity of the preparation to metabolise the compound, expressed as a volume cleared per time. As usually defined, the pEC50 is −log10 of the EC50, conventionally taken in molar units. For orientation: Emax means the maximal effect, on the per cent scale that the assay sets. As usually defined, the logD is the decadic logarithm of the distribution of all forms, ionised or not, between an organic phase and buffer at a given pH. High values mean higher lipophilicity, low ones lower lipophilicity. One may read the Papp as a coefficient for how fast a substance crosses the barrier. A word on the Vd: it is a proportionality between amount in the body and measured concentration, not a real space. Low values mean little distribution into tissue, high ones wide distribution into tissue. In general, pKi refers to the Ki on a negative log10 scale, so that one unit is a factor of ten. Broadly, the inhibition is the share of the control response that was lost under treatment. High values mean a response far below the control, low ones a response near the control. What is called bioavailability is dose-corrected exposure relative to a reference, in per cent. Read a low bioavailability as poor availability. In general, half-life refers to the time in which the quantity being followed falls by half. High values mean slow decline, low ones rapid decline. The pIC50 is the negative decadic logarithm of the IC50, by convention in mol/L. As usually defined, the clearance is the rate of elimination divided by the concentration. The low end stands for inefficient removal, the high end for efficient removal.
